According to ChEMBL document CHEMBL1155221, “Identification of novel indanylsulfonamide guanylhydrazones as potent 5-HT6 serotonin receptor antagonists” (J Med Chem, 2009):

Tests used:
[1] = molecular target: T1, 5-hydroxytryptamine receptor 6 (Homo sapiens, UniProt P50406); assay: Displacement of [3H]LSD from human recombinant 5HT6 receptor expressed in HEK293 cells after 60 mins by liquid scintillation counting; format: cell-based
How it was run: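 Competition binding on membranes from HEK-293 cells expressing recombinant human 5-HT6 receptor, with [3H]-LSD as radioligand. […] Values are mean ± SEM of three experiments.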

[2] = molecular target: T1, 5-hydroxytryptamine receptor 6; assay: Inhibition of [3H]LSD binding to human recombinant 5HT6 receptor expressed in HEK293 cells at 100 nM after 60 mins by liquid scintillation counting; format: cell-based
How it was run: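 Single-point competition at 100 nM test compound against [3H]-LSD on membranes from HEK-293 cells expressing recombinant human 5-HT6 receptor. Percent inhibition of radioligand binding reported.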

[3] = molecular target: T1, 5-hydroxytryptamine receptor 6; assay: Antagonist activity at human 5HT6 receptor expressed in HEK293F cells assessed as inhibition of 5-HT-stimulated cAMP production at […] after 30 mins by HTRF assay relative to (+/-)-6-chloro-N-(3-(1-methylpyrrolidin-3-yl)-1H-inden-5-yl)imidazo[2,1-b]thiazole-5-sulfonamide; format: functional, cell-based
[4] = molecular target: T1, 5-hydroxytryptamine receptor 6; assay: Antagonist activity at human 5HT6 receptor expressed in HEK293F cells assessed as inhibition of 5-HT-stimulated cAMP production after 30 mins by HTRF assay; format: functional, cell-based
How it was run: (§1)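 HEK-293F cells stably expressing human 5-HT6 receptor. Compounds were tested against 5-HT-stimulated cAMP production, with cAMP read by homogeneous time-resolved fluorescence (HTRF). Antagonism expressed as Imax and IC50. Data are mean ± SEM of three experiments.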

[5] = molecular target: T2, Adrenergic receptor alpha-1 (Rattus norvegicus, UniProt P15823+P23944+P43140); assay: Inhibition of rat alpha 1 adrenoceptor
T2 sequence (P15823 whole entry): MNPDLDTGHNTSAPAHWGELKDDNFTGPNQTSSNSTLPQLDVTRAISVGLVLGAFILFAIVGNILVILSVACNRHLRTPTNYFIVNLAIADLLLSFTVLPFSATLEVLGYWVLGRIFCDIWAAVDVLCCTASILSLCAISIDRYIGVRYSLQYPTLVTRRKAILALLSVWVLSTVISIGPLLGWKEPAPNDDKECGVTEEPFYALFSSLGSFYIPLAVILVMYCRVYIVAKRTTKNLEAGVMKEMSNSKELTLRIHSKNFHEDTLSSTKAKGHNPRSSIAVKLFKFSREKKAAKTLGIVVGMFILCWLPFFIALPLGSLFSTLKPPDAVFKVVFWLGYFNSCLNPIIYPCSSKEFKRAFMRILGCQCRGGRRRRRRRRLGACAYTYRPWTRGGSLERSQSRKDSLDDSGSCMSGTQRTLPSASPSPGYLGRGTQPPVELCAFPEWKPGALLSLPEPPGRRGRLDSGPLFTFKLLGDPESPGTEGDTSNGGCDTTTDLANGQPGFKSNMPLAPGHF
T2 sequence (P23944 whole entry): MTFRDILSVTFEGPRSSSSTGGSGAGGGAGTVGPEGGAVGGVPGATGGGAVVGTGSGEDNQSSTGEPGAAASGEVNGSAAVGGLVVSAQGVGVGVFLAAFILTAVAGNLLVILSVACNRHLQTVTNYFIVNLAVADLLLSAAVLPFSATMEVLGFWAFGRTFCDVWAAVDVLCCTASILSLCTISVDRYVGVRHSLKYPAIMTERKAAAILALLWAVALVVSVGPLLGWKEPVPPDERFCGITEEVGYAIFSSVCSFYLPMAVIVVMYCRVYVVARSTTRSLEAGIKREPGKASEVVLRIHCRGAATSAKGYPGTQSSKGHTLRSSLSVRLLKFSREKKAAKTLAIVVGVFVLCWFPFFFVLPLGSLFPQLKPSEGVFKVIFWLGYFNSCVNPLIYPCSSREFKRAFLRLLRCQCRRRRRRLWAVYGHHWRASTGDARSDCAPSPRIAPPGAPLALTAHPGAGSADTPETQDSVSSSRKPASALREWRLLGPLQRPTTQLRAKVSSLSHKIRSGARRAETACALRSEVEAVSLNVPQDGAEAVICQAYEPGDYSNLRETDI
T2 sequence (P43140 whole entry): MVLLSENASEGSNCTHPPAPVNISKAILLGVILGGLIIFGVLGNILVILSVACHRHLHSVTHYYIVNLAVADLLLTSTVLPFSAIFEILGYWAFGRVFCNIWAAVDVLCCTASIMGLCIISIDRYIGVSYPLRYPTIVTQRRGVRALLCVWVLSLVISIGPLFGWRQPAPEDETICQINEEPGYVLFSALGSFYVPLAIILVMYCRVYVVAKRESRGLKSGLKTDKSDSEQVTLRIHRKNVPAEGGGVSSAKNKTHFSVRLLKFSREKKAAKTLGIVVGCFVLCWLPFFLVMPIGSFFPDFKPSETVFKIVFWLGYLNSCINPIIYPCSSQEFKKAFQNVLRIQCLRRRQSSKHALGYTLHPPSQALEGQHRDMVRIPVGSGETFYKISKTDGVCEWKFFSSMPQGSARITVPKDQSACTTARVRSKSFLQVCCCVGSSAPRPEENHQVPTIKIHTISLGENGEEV

[6] = molecular target: T3, Adrenergic receptor alpha-2 (Homo sapiens, UniProt P08913+P18825+P18089); assay: Inhibition of human alpha 2 adrenoceptor
T3 sequence (P08913 whole entry): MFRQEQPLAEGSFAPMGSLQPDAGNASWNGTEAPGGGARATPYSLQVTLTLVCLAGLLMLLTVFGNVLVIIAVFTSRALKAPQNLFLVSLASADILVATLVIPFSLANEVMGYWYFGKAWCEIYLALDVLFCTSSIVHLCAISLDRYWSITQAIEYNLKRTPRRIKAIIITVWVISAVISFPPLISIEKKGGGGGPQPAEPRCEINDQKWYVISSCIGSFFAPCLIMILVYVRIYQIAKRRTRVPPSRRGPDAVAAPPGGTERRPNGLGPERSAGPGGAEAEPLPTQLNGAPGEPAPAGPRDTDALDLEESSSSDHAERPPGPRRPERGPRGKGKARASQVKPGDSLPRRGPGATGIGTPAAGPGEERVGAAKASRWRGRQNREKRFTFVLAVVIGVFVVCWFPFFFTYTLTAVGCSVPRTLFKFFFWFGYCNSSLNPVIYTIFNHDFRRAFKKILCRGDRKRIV
T3 sequence (P18825 whole entry): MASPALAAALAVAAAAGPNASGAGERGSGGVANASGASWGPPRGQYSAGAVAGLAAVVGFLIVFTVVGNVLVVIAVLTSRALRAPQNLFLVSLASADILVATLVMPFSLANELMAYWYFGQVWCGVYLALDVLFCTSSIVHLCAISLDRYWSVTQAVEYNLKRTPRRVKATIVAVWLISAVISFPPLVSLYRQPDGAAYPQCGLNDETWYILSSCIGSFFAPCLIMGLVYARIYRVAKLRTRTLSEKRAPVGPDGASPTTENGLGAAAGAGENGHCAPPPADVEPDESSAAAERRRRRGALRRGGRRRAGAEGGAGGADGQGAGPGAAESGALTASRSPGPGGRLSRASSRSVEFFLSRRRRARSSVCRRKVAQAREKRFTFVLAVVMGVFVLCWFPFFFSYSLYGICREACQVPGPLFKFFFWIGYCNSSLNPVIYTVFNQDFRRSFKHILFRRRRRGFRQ
T3 sequence (P18089 whole entry): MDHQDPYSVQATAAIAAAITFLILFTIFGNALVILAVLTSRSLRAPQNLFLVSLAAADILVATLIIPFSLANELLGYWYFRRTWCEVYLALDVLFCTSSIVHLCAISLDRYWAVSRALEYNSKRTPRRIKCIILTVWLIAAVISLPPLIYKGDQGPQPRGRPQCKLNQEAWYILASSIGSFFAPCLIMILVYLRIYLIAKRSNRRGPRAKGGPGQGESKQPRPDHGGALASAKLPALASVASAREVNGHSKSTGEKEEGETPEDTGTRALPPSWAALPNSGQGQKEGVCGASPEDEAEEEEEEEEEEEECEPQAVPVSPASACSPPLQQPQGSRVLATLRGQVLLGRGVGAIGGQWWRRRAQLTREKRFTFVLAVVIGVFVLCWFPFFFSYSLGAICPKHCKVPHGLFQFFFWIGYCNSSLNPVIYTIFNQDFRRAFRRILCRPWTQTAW

[7] = molecular target: T4, 5-hydroxytryptamine receptor 2C (Homo sapiens, UniProt P28335); assay: Inhibition of human 5HT2C receptor
T4 sequence (P28335 whole entry): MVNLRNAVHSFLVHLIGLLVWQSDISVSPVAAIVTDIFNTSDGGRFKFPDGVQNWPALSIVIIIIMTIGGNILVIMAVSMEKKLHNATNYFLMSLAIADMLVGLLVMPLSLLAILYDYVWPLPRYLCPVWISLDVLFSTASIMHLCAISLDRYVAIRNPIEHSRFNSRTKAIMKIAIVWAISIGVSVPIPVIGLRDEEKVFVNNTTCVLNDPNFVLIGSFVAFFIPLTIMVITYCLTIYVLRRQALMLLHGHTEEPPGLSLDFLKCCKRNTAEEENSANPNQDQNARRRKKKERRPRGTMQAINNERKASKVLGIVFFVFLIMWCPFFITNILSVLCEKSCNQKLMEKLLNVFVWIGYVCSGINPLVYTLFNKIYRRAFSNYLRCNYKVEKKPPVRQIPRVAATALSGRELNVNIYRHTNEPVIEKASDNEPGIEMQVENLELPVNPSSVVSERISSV

[8] = molecular target: Sodium-dependent serotonin transporter (Homo sapiens, UniProt P31645); assay: Inhibition of human SERT
[9] = molecular target: T5, 5-hydroxytryptamine receptor 1A (Homo sapiens, UniProt P08908); assay: Inhibition of human 5HT1A receptor
T5 sequence (P08908 whole entry): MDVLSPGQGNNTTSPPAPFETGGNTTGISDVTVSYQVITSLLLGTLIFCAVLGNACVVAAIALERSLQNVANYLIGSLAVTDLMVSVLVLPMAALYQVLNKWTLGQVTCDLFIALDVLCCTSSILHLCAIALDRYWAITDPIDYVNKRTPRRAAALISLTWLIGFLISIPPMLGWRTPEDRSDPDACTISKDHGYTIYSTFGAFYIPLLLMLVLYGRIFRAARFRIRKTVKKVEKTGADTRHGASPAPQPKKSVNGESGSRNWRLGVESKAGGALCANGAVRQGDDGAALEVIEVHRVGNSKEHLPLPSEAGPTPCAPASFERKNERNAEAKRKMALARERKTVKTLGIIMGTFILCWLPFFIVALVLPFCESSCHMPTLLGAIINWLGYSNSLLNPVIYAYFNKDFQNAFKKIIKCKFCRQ

[10] = molecular target: T1, 5-hydroxytryptamine receptor 6; assay: Displacement of [3H]LSD from human cloned 5HT6 receptor expressed in human HeLa cells; format: cell-based
[11] = molecular target: T1, 5-hydroxytryptamine receptor 6; assay: Antagonist activity at human 5HT6 receptor expressed in HEK293F cells assessed as inhibition of 5-HT-stimulated cAMP production at […] after 30 mins by HTRF assay; format: functional, cell-based; how it was run: as §1

T1 sequence (P50406 whole entry): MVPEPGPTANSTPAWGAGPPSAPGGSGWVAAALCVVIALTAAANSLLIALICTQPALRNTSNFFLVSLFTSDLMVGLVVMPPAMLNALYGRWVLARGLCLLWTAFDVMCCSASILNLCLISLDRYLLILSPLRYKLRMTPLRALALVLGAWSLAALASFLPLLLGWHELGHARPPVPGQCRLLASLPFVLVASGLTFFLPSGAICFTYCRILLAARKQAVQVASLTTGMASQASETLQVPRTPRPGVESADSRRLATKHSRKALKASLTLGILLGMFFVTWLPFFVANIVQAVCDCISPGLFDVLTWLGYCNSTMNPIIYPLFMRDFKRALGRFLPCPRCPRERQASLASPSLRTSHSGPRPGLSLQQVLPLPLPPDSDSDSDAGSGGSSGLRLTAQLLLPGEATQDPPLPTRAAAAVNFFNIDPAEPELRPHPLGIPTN
Sequence of Sodium-dependent serotonin transporter (P31645 whole entry): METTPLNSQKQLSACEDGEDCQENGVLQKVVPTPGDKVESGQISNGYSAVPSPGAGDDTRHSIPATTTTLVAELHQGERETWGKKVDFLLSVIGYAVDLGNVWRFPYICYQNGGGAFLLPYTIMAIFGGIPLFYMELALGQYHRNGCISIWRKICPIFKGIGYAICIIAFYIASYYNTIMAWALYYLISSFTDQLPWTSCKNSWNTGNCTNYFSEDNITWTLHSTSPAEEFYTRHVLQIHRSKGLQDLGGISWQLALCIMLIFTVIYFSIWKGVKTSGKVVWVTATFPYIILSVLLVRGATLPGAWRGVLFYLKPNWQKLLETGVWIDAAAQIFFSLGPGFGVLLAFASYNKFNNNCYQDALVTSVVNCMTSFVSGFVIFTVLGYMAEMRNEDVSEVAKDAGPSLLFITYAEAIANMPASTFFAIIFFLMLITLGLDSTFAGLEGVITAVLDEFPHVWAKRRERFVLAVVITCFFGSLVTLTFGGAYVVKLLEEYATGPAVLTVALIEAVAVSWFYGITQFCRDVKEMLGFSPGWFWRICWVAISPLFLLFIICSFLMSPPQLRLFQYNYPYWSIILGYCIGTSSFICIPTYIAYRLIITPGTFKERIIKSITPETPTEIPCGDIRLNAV

SMILES | Ki [1] [nM] | inhibition [2] [%] | Imax [3] [%] | IC50 [4] [nM] | IC50 [5] [nM] | IC50 [6] | IC50 [7] [nM] | IC50 [8] [nM] | IC50 [9] [nM] | Ki [10] [nM] | Imax [11] [%]
O=S(=O)(Nc1ccc2c(c1)/C(=N/NC1=NCCN1)CC2)c1c(Cl)nc2sccn12 | 2.2 | > 80 | 173 | 176 | > 1000 | > 1 ×10⁴ nM | > 10000 | > 10000 |  |  | 
CN1CCOc2ccc(S(=O)(=O)Nc3ccc4c(c3)/C(=N/NC(=N)N)CC4)cc21 | 26 | > 80 | 187 | 581 |  |  |  |  | > 1000 |  | 
Cl.N=C(N)N/N=C1\CCc2ccc(NS(=O)(=O)c3ccc4ccccc4c3)cc21 | 62 | > 80 | 127 | 53 |  | > 1000 nM |  |  | > 1000 |  | 
C/C(=N\NC(=N)N)c1cn(S(=O)(=O)c2ccc(N)cc2)c2ccccc12 |  |  |  |  |  |  |  |  |  | ≤ 8 | 
CC1(C)C/C(=N\NC(=N)N)c2cc(NS(=O)(=O)c3c(Cl)nc4sccn34)ccc21.Cl | 5.2 | > 80 | 146 | 238 |  | > 1 ×10⁴ nM | > 1000 | > 10000 | > 1000 |  | 
CC1(C)C/C(=N\NC2=NCCN2)c2cc(NS(=O)(=O)c3c(Cl)nc4sccn34)ccc21 |  | 77 |  |  |  |  |  |  |  |  | 
CN1CCC(C2=CCc3ccc(NS(=O)(=O)c4c(Cl)nc5sccn45)cc32)C1 (stereo not drawn) | 3 | > 80 |  | 1580 |  |  |  |  |  |  | 100
